Published values pooled from the literature.
Target: Mitogen-activated protein kinase kinase kinase 7 (MAP3K7, Homo sapiens, UniProt O43318)
Sequence (O43318 1-606, as in one of the studies): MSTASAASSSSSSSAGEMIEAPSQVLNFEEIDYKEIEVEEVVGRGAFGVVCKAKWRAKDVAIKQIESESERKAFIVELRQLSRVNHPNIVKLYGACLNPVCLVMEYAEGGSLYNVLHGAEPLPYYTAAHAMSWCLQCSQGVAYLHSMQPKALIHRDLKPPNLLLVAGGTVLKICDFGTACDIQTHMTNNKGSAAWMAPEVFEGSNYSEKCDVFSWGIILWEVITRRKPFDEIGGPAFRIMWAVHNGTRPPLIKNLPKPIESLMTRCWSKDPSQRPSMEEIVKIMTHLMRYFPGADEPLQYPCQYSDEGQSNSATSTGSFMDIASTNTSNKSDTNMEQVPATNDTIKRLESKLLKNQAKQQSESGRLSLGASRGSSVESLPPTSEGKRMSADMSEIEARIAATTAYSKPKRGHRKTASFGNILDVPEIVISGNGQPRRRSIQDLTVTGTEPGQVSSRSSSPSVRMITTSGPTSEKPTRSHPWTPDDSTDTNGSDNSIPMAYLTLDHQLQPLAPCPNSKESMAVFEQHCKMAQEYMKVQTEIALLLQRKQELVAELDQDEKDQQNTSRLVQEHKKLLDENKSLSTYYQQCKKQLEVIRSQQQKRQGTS

| Compound | test | conditions | endpoint | value |
| --- | --- | --- | --- | --- |
| Cc1cc(O)c(-c2ccc([C@@H](C)CN(C)C)cc2)c2c1[nH]c(=O)c1sccc12 | enzyme activity, inhibitor | 0.1 µM | inhibition | -18.1% |
| CS(=O)(=O)c1ccccc1Nc1nc(Nc2ccnc(CO)c2)ncc1Cl | enzyme activity, inhibitor | 1 µM | remaining activity | 70.7% |
| C=CC(=O)N1CCC([C@@H]2CCNc3c(C(N)=O)c(-c4ccc(Oc5ccccc5)cc4)nn32)CC1 | enzyme activity, inhibitor | 1 µM | inhibition | 19% |
| CS(=O)(=NC#N)c1ccccc1Nc1nc(Nc2ccc(CO)nc2)ncc1Cl (centres unmarked) | enzyme activity, inhibitor | 1 µM | remaining activity | 55.8% |
| CN1CCN(C(=O)c2ccc(NC(=O)Nc3ccc(N(C)c4ccnc(Nc5ccc(CS(C)(=O)=O)cc5)n4)cc3)cc2)CC1 | binding, competition with immobilised ligand | 1 µM | remaining binding | 25% |
| CC#CC(=O)N1CCC[C@H]1c1nc(-c2ccc(C(=O)Nc3ccccn3)cc2)c2c(N)nccn12 | enzyme activity, inhibitor | 1 µM | inhibition | 12% |
| C[C@H]1CC[C@H](n2c3cnccc3c3cnc(Nc4ccc5c(n4)CCN(C(=O)CO)C5)nc32)CC1 | binding, competition with immobilised ligand | 1 µM | remaining binding | 47% |
| CCCCC(=O)Nc1ccc(-c2ccc3ncn(CCC)c(=O)c3c2)cn1 | binding, competition with immobilised ligand | 0.5 µM | remaining binding | 87% |
